The record followed here is ChEMBL document CHEMBL4477155, “Simplified Bryostatin Analogues Protect Cells from Chikungunya Virus-Induced Cell Death” (J Nat Prod, 2016).

For one series, the system named is Chikungunya virus. Put plainly: Antiviral activity against Chikungunya virus Indian Ocean 899 infected in African green monkey BGM cells assessed as inhibition of virus-induced cytopathic effect after 5 days by MTS/PMS based […] analysis. Format: functional, organism-based. To be noted: Indian Ocean 899, BGM, 120 h. A general note: Protection from cytopathic effect is a common read-out in antiviral testing.

Series [1] in a line: Cytotoxicity against African green monkey BGM cells assessed as reduction in cell viability after 5 days by MTS/PMS based microscopic analysis. The note with it: chlorocebus aethiops. In short, it runs like this:
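Uninfected BGM cells (2.5 × 10^4 cells/well, adhered overnight) exposed to compound dilution series in MEM with 2% FBS at 37 °C, 5% CO2; metabolic activity read by MTS/PMS, with microscopic check of monolayer morphology. CC50 = concentration reducing overall metabolic activity by 50%, by logarithmic interpolation.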

What is called EC50 is the concentration giving half of the maximal effect. A word on the CC50: it is the concentration at which the toxic effect on the cells reaches its halfway point. As to `CCC/C=C/C=C/C(=O)O[C@H]1/C(=C/C(=O)OC)C[C@H]2C[C@H]([C@@H](C)O)OC(=O)C[C@H](O)C[C@@H]3C[C@H](O)C(C)(C)[C@](O)(C[C@@H]4C/C(=C/C(=O)OC)C[C@H](/C=C/C(C)(C)[C@]1(O)O2)O4)O3`, the half-maximal effective concentration (EC50) in the series on Chikungunya virus was above 96 µM. In series [1], the CC50 at 120 h was above 96 µM.

As for `C=C1C[C@H]2C[C@@H]3O[C@@H](CCC3(C)C)C[C@@H](O)CC(=O)O[C@@H](CO)C[C@@H]3C/C(=C\C(=O)OC)[C@H](OC(=O)CCCCCCC)[C@@](O)(O3)C(C)(C)/C=C/[C@@H](C1)O2`, the half-maximal effective concentration (EC50) in the series with Chikungunya virus was found to be 0.35 µM.

For `CCC/C=C/C=C/C(=O)O[C@H]1/C(=C/C(=O)OC)C[C@H]2C[C@H]([C@@H](C)O)OC(=O)C[C@H](O)C[C@@H]3C[C@H](OC(C)=O)C(C)(C)[C@](O)(C[C@@H]4C/C(=C/C(=O)OC)C[C@H](/C=C/C(C)(C)[C@]1(O)O2)O4)O3` [BRYOSTATIN 1], in the series on Chikungunya virus, the half-maximal effective concentration (EC50) is above 96 µM.
